# Screening results: PubChem, several laboratories
# A1 inh: caspase 3/7 activation in MEF A1-2A-BIM cells, primary screen, A1 inhibitor project, cell-based, luminescence, HTS | caspase activation, % (test concentration not listed) | Caspase-Glo 3/7 luminescence, 3 h; percent of clofoctol response, vehicle zero | hit rate 0.066% among 330,000 | AID 2462, 2010;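 active = over half of replicate activation scores above 10%, or exactly half above 10 with the replicate mean above 10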
# NALP1 inh: NALP1 inflammasome inhibitors in reconstituted yeast, colorimetric, S. cerevisiae, triplicate retest; S. cerevisiae NALP1/ASC/caspase-1 growth, X-gal OD620, 72 h; inhibition, % at 10 µM; hit rate 0.61% among 280,000; in the data active = inhibition mostly above about 24%, no sharp cut-off; inactive = mostly below about 32%
# TbMetRS inhib: T. brucei MetRS inhibitors, primary screen, biochemical, luminescence; hit rate 0.4% among 360,000; inhibition, % at 11.9 µM; methionyl-tRNA synthetase (Trypanosoma brucei brucei); purified T. brucei MetRS, ATP depletion, Kinase-Glo luminescence;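 active = inhibition above a per-plate cutoff of the control wells' mean inhibition plus 3 SD, cut at about 5.5% in these data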;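 also: 0% = DMSO wells median and 100% = median of wells with control inhibitor compound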
#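 Assay system: T. brucei methionyl-tRNA synthetase, purified | Medium: HEPES buffer with MgCl2, KCl, DTT, spermine, BSA, pyrophosphatase | Compound: 11.9 µM single point | Incubation: 15 min enzyme-compound preincubation, 2 h reaction, 10 min detection, 25 °C | Measured by: Kinase-Glo luciferase luminescence reporting remaining unconsumed ATP | Measure: % inhibition normalized to control-well medians | Replication: Singlicate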
# MC4R antagonist: MC4R antagonists of cAMP signaling, primary screen, cell-based, TR-FRET, antagonist arm of biased-ligand search | Melanocortin receptor 4 (Homo sapiens), P32245 | AID 540295, 2011 | inhibition, % at 6.5 µM | MC4R-expressing cells, MTII-stimulated cAMP, LANCE TR-FRET | hit rate 0.48% among 360,000;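 active = inhibition above its plate's cutoff, the mean of tested wells on that plate plus 3 SD, cut at about 29% in these data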;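 also: 0% = Melanotan II alone and 100% = Melanotan II plus saturating MCL0020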
# Target sequence (P32245 whole entry, looked up): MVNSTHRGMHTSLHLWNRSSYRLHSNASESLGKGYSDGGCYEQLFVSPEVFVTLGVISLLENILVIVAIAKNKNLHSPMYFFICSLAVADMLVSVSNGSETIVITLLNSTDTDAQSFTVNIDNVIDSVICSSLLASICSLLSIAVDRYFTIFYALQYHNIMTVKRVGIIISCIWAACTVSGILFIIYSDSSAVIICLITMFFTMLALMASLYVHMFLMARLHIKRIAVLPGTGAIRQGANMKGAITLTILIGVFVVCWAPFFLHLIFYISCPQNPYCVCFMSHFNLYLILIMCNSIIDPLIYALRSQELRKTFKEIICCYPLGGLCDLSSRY
#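 Material: U2OS-MC4R stable cell line | Reagent: Melanotan II challenge after compound preincubation | Doses: One concentration, 6.5 µM nominal | Incubation: 30-min compound preincubation, 1-h Melanotan II challenge, 1-h detection, room temperature | Signal: TR-FRET cAMP assay | Replicates: One well per compound, no replicates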
# MC4R barr agon: MC4R agonists recruiting beta-arrestin, primary screen, cell-based, luminescence, agonist arm of biased-ligand search; Melanocortin receptor 4 (Homo sapiens), P32245; AID 540308, 2011; hit rate 0.98% among 360,000; U2OS MC4R beta-arrestin complementation; percent of melanotan II response, DMSO zero; activation, % at 8.9 µM;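 active = activation above a per-plate cutoff, the mean activation of sample wells on that plate plus 3 SD, cut at about 8% in these data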
# NALP3 yeast inh: NALP3 inflammasome inhibitors in reconstituted yeast, primary screen, luminescence, uHTS; Yeast reconstituted NLRP3/ASC/caspase-1, beta-gal luminescence, 24 h; hit rate 0.39% among 330,000; inhibition, % at 10 µM;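 active = inhibition of 50% or more; inactive = inhibition below 50%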;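 also: plate controls were induced DMSO wells for no effect and uninduced yeast grown without galactose for full effect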
# U2OS cAMP counter: nonselective cAMP signaling inhibitors, parental cells, counter-screen for MC4R biased antagonist project, cell-based, TR-FRET, U2OS, forskolin, triplicate. shares compounds with MC4R antagonist. LANCE TR-FRET. inhibition, % at 6.5 µM. hit rate 26% among 1,600;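 active = mean inhibition over triplicates above the low-control well mean plus 3 SD, set per campaign, cut at about 13% in these data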;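 also: signal is single emission at 671 nm which falls as cellular cAMP rises; 0% = forskolin-stimulated wells and 100% = buffer without forskolin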
# MC4R cAMP antag: MC4R cAMP antagonists, retest, confirmation, cell-based, TR-FRET; MC4R-expressing cells, MTII-stimulated cAMP; inhibition, % at 6.5 µM; hit rate 27% among 1,600; AID 602195, 2012; shares compounds with MC4R antagonist; in the data active = inhibition above about 29%;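 also: 0% = agonist stimulated wells alone and 100% = agonist stimulated wells plus saturating reference antagonist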
# An asterisk follows results filed as active; . = no result given. The list is not random: actives were taken first. Their share in the collection is about 2.5%.
SMILES,A1 inh,NALP1 inh,TbMetRS inhib,MC4R antagonist,MC4R barr agon,NALP3 yeast inh,U2OS cAMP counter,MC4R cAMP antag
COc1ccccc1C(=O)CSc1n[nH]c(N)n1,0,12,-1,-8,-1,10,.,.
Cc1ccc(-n2cccc2/C=C2\C(=N)N3N=C(C(C)C)SC3=NC2=O)cc1,1,0,0,73*,-2,20,-3,20
COc1cc(OC)cc(C(=O)Nc2ccccc2-c2nnn(CC(=O)Nc3cc(C)on3)n2)c1,0,-2,0,30*,8.8*,-3,6,14
Cc1ccccc1OCC(=O)Nc1cccc(C(=O)O)c1,.,14,0,0,-2,.,.,.
CC(=O)c1cn(CC(=O)NCc2ccc3c(c2)OCO3)c2ccccc12,-1,15,2,31*,-2,10,2,2
CCOC(=O)C1=C(C)C2C3C(=O)N(c4ccccc4C)C(=O)C3C1(C)C1C(=O)N(c3ccccc3C)C(=O)C21 (centres undefined),0,23,0,31*,-1,17,0,-13
CC1(C)OC2OC(C3COC(=O)O3)C(OC(=O)c3ccccc3)C2O1 (centres undefined),.,.,0,-1,0,.,.,.
CCOc1ccccc1NC(=O)C(c1ccccc1)N1CCN(CC(=O)N2CCCC2)CC1 (centres undefined),-2,.,0,8,-1,4,.,.
O=[N+]([O-])c1cc(S(=O)(=O)NCCN2CCOCC2)ccc1Cl,0,4,-1,29*,0,18,5,17
COc1ccc(Cl)cc1-c1n[nH]c(=S)o1,0,-32,0,72*,-1,4,45*,78*
COc1cc(CNC(=O)Nc2nnc([C@@H]3C[C@H](O)[C@@H](CO)O3)s2)cc(OC)c1OC,.,.,0,6,-2,.,.,.
O=C1c2cccc([N+](=O)[O-])c2C(=O)N1c1ccccc1,-1,28,0,30*,-4,-3,9,21
O=C(c1cccc([N+](=O)[O-])c1)c1ccc2c(c1)OCCOCCOCCOCCO2,1,1,0,35*,1,1,1,0
Cc1ccc(CNC(=O)C2CCN(S(=O)(=O)c3ccc(Br)s3)CC2)cc1,0,18,-1,-1,-1,14,.,.
Cc1ccc(C)n1-c1ccc(-c2nnc3n2CCCCC3)s1,0,-4,0,39*,0,16,17*,33*
CCOC(=O)Cn1nnnc1CN(Cc1cccs1)Cc1cc2cc(C)ccc2[nH]c1=O,-1,11,4,31*,2,36,9,10
O=C(CN1c2cccc3cccc(c23)S1(=O)=O)N1CCCCC1,0,.,0,1,0,12,.,.
CN(CCc1nc2ccccc2[nH]1)Cc1nc(CC2CC2)no1,1,1,1,4,-3,12,.,.
O=C(Nc1cccc([N+](=O)[O-])c1)Nc1cccc([N+](=O)[O-])c1,0,-8,2,34*,1,11,11,14
Cc1ccc(SCC(=O)OCC(=O)N(C)CC(=O)Nc2ccccc2Cl)cc1C,0,5,0,8,0,19,.,.
